Measurements reported in PubChem BioAssay AID624467 (The Scripps Research Institute Molecular Screening Center, 2012).
“And” between values parts separate entries of the source, which are not always exact repeats. Equal entries are not always repeated. Out of some 360,000 compounds screened, about 3,600 (1%) were called active. Many of the other results were omitted from the sample, so actives are more common in it than they were. A number with no mark means an inactive call.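 The calls were made as follows: active = activation above the mean activation of all test compounds in the run plus 3 SD (cut at about 38% in these data); inactive = the rest.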

These compounds were tested against Trace amine-associated receptor 1 (Homo sapiens) (UniProt Q96RJ0) (assay: activators of TAAR1 calcium mobilization – Fluo-8 calcium fluorescence, CHO RD-HGA16 cells, primary screen (AID 624467)). Conditions: CHO RD-HGA16 TAAR1, Fluo-8 calcium fluorescence; at 3 µM; stronger effect = higher value; vehicle wells 0%, saturating PEA agonist 100%.
Chain of Trace amine-associated receptor 1 (Homo sapiens) (Q96RJ0 whole entry, looked up): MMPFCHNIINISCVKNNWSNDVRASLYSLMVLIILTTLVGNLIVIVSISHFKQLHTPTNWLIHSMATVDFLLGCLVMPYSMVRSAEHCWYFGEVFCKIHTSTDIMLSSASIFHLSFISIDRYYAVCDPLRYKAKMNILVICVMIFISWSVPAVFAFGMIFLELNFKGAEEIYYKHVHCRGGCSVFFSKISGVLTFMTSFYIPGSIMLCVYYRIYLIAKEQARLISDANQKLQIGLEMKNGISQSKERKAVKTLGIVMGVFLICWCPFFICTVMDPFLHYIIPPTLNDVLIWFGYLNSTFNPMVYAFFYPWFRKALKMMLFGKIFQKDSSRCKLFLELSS
In short: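 System: CHO RD-HGA16 cells carrying human TAAR1 plus Gα16; Incubation: 17-24 h seeding, 75 min 37 °C dye, 30 min RT; Measured by: Fluo-8 fluorescence, 5 s baseline then 140 s kinetic read; Control set: DMSO and PEA EC100; Replication: single well for each compound.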

SMILES | activation
Cc1ccc2nc(-c3ccc(CN4CCC(n5cc(-c6ccccc6)[nH]c5=O)CC4)cc3)c(-c3ccccc3)nc2c1 | 1.53%
CCCCCc1c(-c2ccc(OC)c(OC)c2)ncn1CCc1ccccc1OC | 60.6% (active)
C=CCN1C(=O)N(Cc2ccccc2)c2ccccc2S1(=O)=O | 0.49%
COc1ccccc1CCNS(=O)(=O)c1cn(C)nc1C | 4.37%
CC(=O)C(CC(=O)N1CCCC1)C(=O)Nc1ccc(Cl)cc1 (configuration not stated) | 7.47%
O=C(Nc1ccc(S(=O)(=O)Nc2ncccn2)cc1)C12CC3CC(CC(C3)C1)C2 | 0.17%
COc1ccccc1-c1ccc([C@@H]2C[C@H]3[C@H](CON3C)CN2S(=O)(=O)c2cc(Cl)cc(Cl)c2)cc1 | 0.17%
Nc1c(NCCc2ccccc2)c2ccccc2oc1=O | 88.1% (active)
COC(=O)c1ccc2nc(-c3ccc(OC)c(OC)c3)c(Cc3ccccc3)n2c1 | -2.01%
CN(C)CCCN(C(=O)c1ccc(S(=O)(=O)N2CCCCCC2)cc1)c1nc2ccc(Br)cc2s1 | 58.3% (active)
CCc1ccccc1S(=O)(=O)Cc1ccc(C(=O)NCCc2ccccc2)o1 | 50.3% (active)
CCc1c(-c2ccccc2OC)ncn1CCc1ccccc1OC | 53% (active)
Nc1cccc2c1C(=O)N(Cc1nnc(-c3ccccc3Br)o1)C2=O | 75.4% (active)
Cc1cc2oc(=O)cc(-c3ccccc3)c2c(C)c1-c1ccc(OC(F)(F)F)cc1 | 2.46%
CCc1ccc2oc(-c3ccc(N)cc3)nc2c1 | 11.3%
CCCOC(=O)c1ccc(N2C(=O)c3ccccc3C2=O)cc1 | -1.04%
CC(C)[C@H]1COCCS(=O)(=O)N1Cc1ccccc1-c1cccc2c1sc1ccccc12 | 1.46%
O=[N+]([O-])c1cccc(S(=O)(=O)NCc2ccccn2)c1 | 2.02%
Cc1noc(C)c1NC(=O)Nc1ccc2c(c1)C(=O)N([C@H](C)CO)C[C@H](C)[C@H](CN(C)Cc1ccncc1)OCCCC[C@@H](C)O2 | 2.28%

SMILES | activation
Cc1nc(NC(=O)C(C)(C)C)sc1[N+](=O)[O-] | 1.6%
Cn1nccc1NC(=O)CC(CC(=O)O)c1ccccc1 (configuration not stated) | 1.46%
CCc1ccc(NC(=O)Nc2ccncc2)cc1 | 30.2%
COc1ccc(OC)c(NC(=O)c2ccc3c(c2)CCN3S(C)(=O)=O)c1 | 2.63%
CCOc1ccc(Nc2nc(Cc3nnc(SCC(=O)NC4CCCC4)n3C)cs2)cc1 | 11.9%
Cc1ccccc1NC(=O)Cc1nc(COC(=O)c2ccc(C(F)(F)F)cc2)cs1 | 6.08%
Cn1c(=O)c(=O)n(C)c2cc(S(=O)(=O)NCCc3ccccc3)ccc21 | 82.3% (active)
COc1ccc(NC(=S)N2CCc3cc(OC)c(OC)cc3C2)cc1 | 2.44%
COC(=O)c1ccc(CN2C(=O)[C@]3(OCCC=C[C@H]3C)c3c(Br)cccc32)cc1 | 2.59%
C=CCN=C1NC(c2cccc(C(F)(F)F)c2)C(C(=O)OC)=C(C)N1C (configuration not stated) | -0.19%
O=C(C[C@@H]1C/C=C\CCC(=O)OC[C@@H]2CCCN2C1=O)NCCO | 13.4%
CCn1cc(CN2CCC(C(=O)Nc3cccc(-c4cccc(Cl)c4)c3)CC2)c(C)n1 | 19.7%
COc1ccc(/C(N)=N/OC(=O)CCCc2ccccc2)cc1 | 5.81%
CCOc1ccc(Br)cc1S(=O)(=O)N1CCC(C(=O)O)CC1 | -0.19%
Cc1ccc(Cl)c(OCC(=O)N2CCc3ccccc3C2)c1 | 0.5%
O=C1CC(Sc2ncn[nH]2)C(=O)N1c1ccccc1 (configuration not stated) | 4.92%
Clc1ccccc1Nc1nc(NCc2cccs2)nc2ccsc12 | 7.75%
O=C(Cn1cnc2c(cnn2-c2ccc(F)cc2)c1=O)NCCc1ccccc1 | -0.7%
CC/C(=C(/c1ccccc1)c1ccc(OCC[N+](C)(C)C)cc1)c1ccccc1 | 13.5%

SMILES | activation
O=c1cnnc(Nc2ccccc2)[nH]1 | 53% (active)
Cc1onc(-c2ccccc2)c1C(=O)N1CCN(S(=O)(=O)c2ccccc2C(F)(F)F)CC1 | 0.73%
COC(=O)[C@]1(Cc2ccccc2)NC=C(C(=O)c2ccccc2)[C@@H]1c1cccc(OC)c1 | 0.41%
O=C(NCCOc1ccccc1F)Nc1ccc(Br)cc1 | 12%
COCCNC(=O)C1CCN(C(=O)C2CC(=O)N(c3ccc(C)cc3)C2)CC1 (configuration not stated) | -0.76%
Nc1cc(=O)n(Cc2ccccc2)c(=O)n1Cc1ccccc1 | 1.88%
CCOC(=O)C1CCN(S(=O)(=O)c2ccc3c(c2)N(C(C)=O)CCO3)CC1 | -0.05%
CCCCCCCCN1C(=O)[C@@H](CC(=O)NCc2ccccc2)C[C@@]2(C(=O)OC)C1=C[C@H](C(C)(C)C)O[C@@H]2C | -0.96%
O=[N+]([O-])c1ccccc1N/N=C1\CCc2ccccc21 | -0.37%
CCOC(=O)[C@]12CCCC=C1N(CCC1=CCCCC1)C(=O)[C@H](CC(=O)N1CCOCC1)C2 | -0.62%
C=CCNC(=O)COC(=O)c1ccccc1C(=O)N(C)C1CCCCC1 | 5.08%
Nc1[nH]c(C(=O)c2ccccc2)c(-c2ccc(Cl)cc2Cl)c1C(=O)c1ccccc1 | 1.29%
COc1ccc(NC(=O)C(=O)NCC(c2ccco2)N2CCc3ccccc3C2)cc1 (configuration not stated) | 62.3% (active)
CCc1nn(CCCN2CCN(c3cccc(Cl)c3)CC2)c(=O)n1CCOc1ccccc1 | 5.08% and 3.96%
O=C(CO/N=C/c1ccccc1O)NNC(=O)c1ccccc1Cl | 8.86%
Cc1ccc(C2NC(C(=O)O)CS2)cc1 (configuration not stated) | 6.54%
CCN(CC)C(=O)CS(=O)CC(=O)Nc1cc(OCCOC)c(Cl)cc1Cl (configuration not stated) | 5.84%
Cc1ccn2c(=O)c(C(=O)NCCC3=CCCCC3)c(O)nc2c1 | 75.2% (active)
Cc1sc(NC(=O)C2C3CCC(O3)C2C(=O)O)c(C(=O)OC(C)C)c1-c1ccc(Cl)cc1 (configuration not stated) | 38.3% (active)
